Key:
Type in all cases: functional
Mus musculus [1] = test: Percent increase in median life span of BDF1 mice with P-388 leukemia at dose 200 mg/kg administered intraperitoneally; conditions: BDF1, P388, ip, route intraperitoneal
Mus musculus [2] = species on record: Mus musculus; test: Anticancer activity measured as the number of survivors of the total treated mice with P-388 leukemia at 30 days.
How it was run: (§1)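 BDF1 or CDF1 mice given 10^6 ascitic P-388 leukemia cells ip, then treated ip on days 1, 5 and 9. Cures are survivors over total treated at 30 days.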

Mus musculus [3] = test: Percent increase in median life span of BDF1 mice with P-388 leukemia at dose 12.5 mg/kg administered intraperitoneally; conditions: BDF1, P388, ip, route intraperitoneal
Mus musculus [4] = species on record: Mus musculus; test: Number of survivors of the total treated mice with B-16 melanoma, at 60 days.
How it was run: (§2)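 BDF1 mice were implanted ip with a homogenate from 0.05 g of B-16 melanoma and dosed ip on days 1-9. Cures are survivors over total at 60 days.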

Mus musculus [5] = test: Percent increase in median life span of BDF1 mice with B-16 melanoma at dose 25 mg/kg administered intraperitoneally; conditions: BDF1, B16, ip, route intraperitoneal
How it was run: (§3)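 BDF1 mice were implanted ip with a homogenate from 0.05 g of B-16 melanoma. Ip dosing ran on days 1-9, starting 24 h after implant, in dose-response studies following NCI protocols. The read-out was percent increase in life span (ILS). T/C ≥125% was taken as significant.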

Mus musculus [6] = test: Percent increase in median life span of BDF1 mice with P-388 leukemia at dose 50 mg/kg administered intraperitoneally; conditions: BDF1, P388, ip, route intraperitoneal
Mus musculus [7] = test: Percent increase in median life span of BDF1 mice with B-16 melanoma at dose 12.5 mg/kg administered intraperitoneally; conditions: BDF1, B16, ip, route intraperitoneal; how it was run: as §3
Mus musculus [8] = test: Percent increase in median life span of BDF1 mice with P-388 leukemia at dose 25 mg/kg administered intraperitoneally; conditions: BDF1, P388, ip, route intraperitoneal
Mus musculus [9] = test: Percent increase in median life span of BDF1 mice with B-16 melanoma at dose 12 mg/kg administered intraperitoneally; conditions: BDF1, B16, ip, route intraperitoneal; how it was run: as §3
Mus musculus [10] = test: Percent increase in median life span of BDF1 mice with B-16 melanoma administered intraperitoneally; how it was run: as §3
Mus musculus [11] = test: Percent increase in median life span of BDF1 mice with B-16 melanoma at dose 50 mg/kg administered intraperitoneally; conditions: BDF1, B16, ip, route intraperitoneal; how it was run: as §3
Mus musculus [12] = species on record: Mus musculus; test: Cures is the number of survivors of the total treated mice (6) with P-388 leukemia, at 30 days.; how it was run: as §1
Mus musculus [13] = species on record: Mus musculus; test: Cures is the number of survivors of the total treated mice (10) with B-16 melanoma, at 60 days.; how it was run: as §2
Mus musculus [14] = test: Percent increase in median life span of BDF1 mice with P-388 leukemia at dose 6.25 mg/kg administered intraperitoneally; conditions: BDF1, P388, ip, route intraperitoneal

N/N=C(\S)N/N=C/c1c2ccccc2c(/C=N/N/C(S)=N/N)c2ccccc12
ILS at 200 mg/kg (Mus musculus [1]): 0%
Cures (Mus musculus [2]): 0

Cl.Cl.Cl.Cl.N=C(NCc1ccncc1)N/N=C/c1c2ccccc2c(/C=N/NC(=N)NCc2ccncc2)c2ccccc12
ILS at 12.5 mg/kg (Mus musculus [3]): 90%
Cures (Mus musculus [2]): 0
Cures (Mus musculus [4]): 0
ILS at 25 mg/kg (Mus musculus [5]): 78%

CSC(=N)N/N=C/c1c2ccccc2c(/C=N/N=C(/N)SC)c2ccccc12
ILS at 200 mg/kg (Mus musculus [1]): 0%
Cures (Mus musculus [2]): 0

C(=N\Nc1ccccn1)/c1c2ccccc2c(/C=N/Nc2ccccn2)c2ccccc12
ILS at 200 mg/kg (Mus musculus [1]): 0%
Cures (Mus musculus [2]): 0

COc1ccc(OC)c2c(/C=N/NC3=NCCN3)c3ccccc3c(/C=N/NC3=NCCN3)c12.Cl.Cl
Cures (Mus musculus [2]): 0
Cures (Mus musculus [4]): 0
ILS at 50 mg/kg (Mus musculus [6]): 50%
ILS at 12.5 mg/kg (Mus musculus [7]): 64%

C(=N\NC1=NCc2ccccc2CN1)/c1c2ccccc2c(/C=N/NC2=NCc3ccccc3CN2)c2ccccc12
ILS at 200 mg/kg (Mus musculus [1]): 30%
Cures (Mus musculus [2]): 0

C(=N\NC1=NCCCCC1)/c1c2ccccc2c(/C=N/NC2=NCCCCC2)c2ccccc12.Cl.Cl
Cures (Mus musculus [2]): 0
Cures (Mus musculus [4]): 0
ILS at 25 mg/kg (Mus musculus [8]): 95%
ILS at 12 mg/kg (Mus musculus [9]): 35%

Cl.Cl.S=C(NCCN1CCCCC1)N/N=C/c1c2ccccc2c(/C=N/NC(=S)NCCN2CCCCC2)c2ccccc12
Cures (Mus musculus [2]): 0
ILS at 50 mg/kg (Mus musculus [6]): 58%
ILS (Mus musculus [10]): 0%

C(/CCc1c2ccccc2c(CC/C=N/NC2=NCCN2)c2ccccc12)=N\NC1=NCCN1.Cl.Cl
Cures (Mus musculus [2]): 0
Cures (Mus musculus [4]): 0
ILS at 50 mg/kg (Mus musculus [11]): 0%
ILS at 50 mg/kg (Mus musculus [6]): 30%

N=C(N/N=C/c1c2ccccc2c(/C=N/NC(=N)NC2CCCCC2)c2ccccc12)NC1CCCCC1
Cures (Mus musculus [2]): 0
Cures (Mus musculus [4]): 0
ILS at 50 mg/kg (Mus musculus [6]): 73%
ILS at 12 mg/kg (Mus musculus [9]): 80%

COc1ccc(OC)c2c1C(/C=N/NC1=NCCN1)c1ccccc1C2/C=N/NC1=NCCN1 (stereo not drawn)
ILS at 200 mg/kg (Mus musculus [1]): 0%

CCCO.Clc1cccc2c1C(/C=N/NC1=NCCN1)c1cccc(Cl)c1C2/C=N/NC1=NCCN1 (stereo not drawn)
ILS at 200 mg/kg (Mus musculus [1]): 0%
ILS at 50 mg/kg (Mus musculus [11]): 0%

C(=N\Nc1nc2ccccc2s1)/c1c2ccccc2c(/C=N/Nc2nc3ccccc3s2)c2ccccc12
ILS at 200 mg/kg (Mus musculus [1]): 0%
Cures (Mus musculus [2]): 0

C(=C\c1c2ccccc2c(/C=C/C=N/NC2=NCCN2)c2ccccc12)/C=N/NC1=NCCN1.Cl.Cl
ILS at 200 mg/kg (Mus musculus [1]): 36%
Cures (Mus musculus [2]): 0
Cures (Mus musculus [4]): 0
ILS at 25 mg/kg (Mus musculus [5]): 46%

Cl.Cl.Cl.Cl.N=C(NCc1cccnc1)N/N=C/c1c2ccccc2c(/C=N/NC(=N)NCc2cccnc2)c2ccccc12
Cures (Mus musculus [4]): 0
Cures (Mus musculus [12]): 1
ILS at 25 mg/kg (Mus musculus [8]): 114%
ILS at 25 mg/kg (Mus musculus [5]): 77%

C(=N\NC1=NCCCCN1)/c1c2ccccc2c(/C=N/NC2=NCCCCN2)c2ccccc12
ILS at 12.5 mg/kg (Mus musculus [3]): 90%
Cures (Mus musculus [2]): 0
Cures (Mus musculus [13]): 1
ILS at 12 mg/kg (Mus musculus [9]): 173%

CN(C)/N=C/c1c2ccccc2c(/C=N/N(C)C)c2ccccc12
ILS at 200 mg/kg (Mus musculus [1]): 0%
Cures (Mus musculus [2]): 0

CC1(C)CCC(C)(C)NC(N/N=C/c2c3ccccc3c(/C=N/NC3=NC(C)(C)CCC(C)(C)N3)c3ccccc23)=N1.Cl.Cl
Cures (Mus musculus [2]): 0
ILS at 50 mg/kg (Mus musculus [6]): 0%

CCN(CC)CC/N=C(\S)N/N=C/c1c2ccccc2c(/C=N/N/C(S)=N/CCN(CC)CC)c2ccccc12.Cl.Cl
ILS at 6.25 mg/kg (Mus musculus [14]): 95%
Cures (Mus musculus [2]): 0

CN1CCN(C)C1=N/N=C/c1c2ccccc2c(/C=N/N=C2N(C)CCN2C)c2ccccc12
ILS at 200 mg/kg (Mus musculus [1]): 0%
Cures (Mus musculus [2]): 0

CN1CCN(/N=C/c2c3ccccc3c(/C=N/N3CCN(C)CC3)c3ccccc23)CC1.Cl.Cl
ILS at 200 mg/kg (Mus musculus [1]): 0%
Cures (Mus musculus [2]): 0

CN(C)CC(=O)N/N=C/c1c2ccccc2c(/C=N/NC(=O)CN(C)C)c2ccccc12.Cl.Cl
ILS at 200 mg/kg (Mus musculus [1]): 0%
Cures (Mus musculus [2]): 0

CN(C)CCCCCCC/N=C(\S)N/N=C/c1c2ccccc2c(/C=N/N/C(S)=N/CCCCCCCN(C)C)c2ccccc12.Cl
ILS at 6.25 mg/kg (Mus musculus [14]): 39%
Cures (Mus musculus [2]): 0
ILS (Mus musculus [10]): 0%

CC1(/C=N/NC2=NCCN2)c2ccccc2C(C)(/C=N/NC2=NCCN2)c2ccccc21 (stereo not drawn)
ILS at 200 mg/kg (Mus musculus [1]): 0%
ILS at 50 mg/kg (Mus musculus [11]): 0%

Cc1ccc(S(=O)(=O)N/N=C/c2c3ccccc3c(/C=N/NS(=O)(=O)c3ccc(C)cc3)c3ccccc23)cc1
ILS at 200 mg/kg (Mus musculus [1]): 0%
Cures (Mus musculus [2]): 0

Cl.Cl.N=C(NCc1cccs1)N/N=C/c1c2ccccc2c(/C=N/NC(=N)NCc2cccs2)c2ccccc12
Cures (Mus musculus [2]): 0
Cures (Mus musculus [4]): 0
ILS at 50 mg/kg (Mus musculus [6]): 90%
ILS at 12 mg/kg (Mus musculus [9]): 75%

CC(C)/N=C(/N/N=C/c1c2ccccc2c(/C=N/N=C(NC(C)C)NC(C)C)c2ccccc12)NC(C)C
Cures (Mus musculus [2]): 0
Cures (Mus musculus [4]): 0
ILS at 50 mg/kg (Mus musculus [6]): 50%
ILS (Mus musculus [10]): 0%

Cl.Cl.Clc1ccc2c(c1)C(/C=N/NC1=NCCN1)c1ccccc1C2/C=N/NC1=NCCN1 (stereo not drawn)
ILS at 50 mg/kg (Mus musculus [6]): 100%
Cures (Mus musculus [13]): 5
ILS at 12.5 mg/kg (Mus musculus [7]): 230%

Cl.Cl.S=C(NCCN1CCOCC1)N/N=C/c1c2ccccc2c(/C=N/NC(=S)NCCN2CCOCC2)c2ccccc12
Cures (Mus musculus [2]): 0
ILS at 50 mg/kg (Mus musculus [6]): 80%
Cures (Mus musculus [13]): 1
ILS at 12 mg/kg (Mus musculus [9]): 103%

CC(C)CN(CC/N=C(\S)N/N=C/c1c2ccccc2c(/C=N/N/C(S)=N/CCN(CC(C)C)CC(C)C)c2ccccc12)CC(C)C.Cl.Cl
Cures (Mus musculus [2]): 0
ILS at 25 mg/kg (Mus musculus [8]): 33%

CN/N=C/c1c2ccccc2c(/C=N/NC)c2ccccc12
ILS at 200 mg/kg (Mus musculus [1]): 0%
Cures (Mus musculus [2]): 0

N=C(N/N=C/c1c2ccccc2c(/C=N/NC(=N)NC2CCc3ccccc32)c2ccccc12)NC1CCc2ccccc21 (stereo not drawn)
ILS at 200 mg/kg (Mus musculus [1]): 80%
Cures (Mus musculus [2]): 0
Cures (Mus musculus [4]): 0
ILS at 25 mg/kg (Mus musculus [5]): 62%

N=C(NCc1ccccc1)N/N=C/c1c2ccccc2c(/C=N/NC(=N)NCc2ccccc2)c2ccccc12
Cures (Mus musculus [2]): 0
Cures (Mus musculus [4]): 0
ILS at 25 mg/kg (Mus musculus [8]): 68%
ILS at 12 mg/kg (Mus musculus [9]): 47%

Cl.Cl.Cl.Cl.N=C(NCc1ccccn1)N/N=C/c1c2ccccc2c(/C=N/NC(=N)NCc2ccccn2)c2ccccc12
Cures (Mus musculus [2]): 0
Cures (Mus musculus [4]): 0
ILS at 50 mg/kg (Mus musculus [6]): 95%
ILS at 25 mg/kg (Mus musculus [5]): 74%

Cl.Cl.N/C(=N\N=C\c1c2ccccc2c(/C=N/N/C(N)=N/CCO)c2ccccc12)NCCO
Cures (Mus musculus [2]): 0
Cures (Mus musculus [13]): 1
ILS at 25 mg/kg (Mus musculus [8]): 90%
ILS at 12 mg/kg (Mus musculus [9]): 80%

CN(C)CC/N=C/c1c2ccccc2c(/C=N/CCN(C)C)c2ccccc12
ILS at 200 mg/kg (Mus musculus [1]): 0%
Cures (Mus musculus [2]): 0

Cc1cc2c(cc1C)C(/C=N/NC1=NCCN1)c1ccccc1C2/C=N/NC1=NCCN1 (stereo not drawn)
ILS at 50 mg/kg (Mus musculus [6]): 73%

CCCCCCCCCCCCCCCC/N=C(\N)N/N=C/c1c2ccccc2c(/C=N/N/C(N)=N/CCCCCCCCCCCCCCCC)c2ccccc12.Cl.Cl
ILS at 200 mg/kg (Mus musculus [1]): 0%
Cures (Mus musculus [2]): 0
Cures (Mus musculus [4]): 0
ILS at 50 mg/kg (Mus musculus [11]): 0%

NC(=O)N/N=C/c1c2ccccc2c(/C=N/NC(N)=O)c2ccccc12
ILS at 200 mg/kg (Mus musculus [1]): 0%
Cures (Mus musculus [2]): 0

O=C(N/N=C/c1c2ccccc2c(/C=N/NC(=O)c2cccnc2)c2ccccc12)c1cccnc1
ILS at 200 mg/kg (Mus musculus [1]): 0%
Cures (Mus musculus [2]): 0

CCCCC1(CCCC)CN=C(N/N=C/c2c3ccccc3c(/C=N/NC3=NCC(CCCC)(CCCC)CN3)c3ccccc23)NC1.Cl.Cl
Cures (Mus musculus [4]): 0
ILS at 50 mg/kg (Mus musculus [11]): 0%

Cl.Cl.Clc1cccc2c1C(/C=N/NC1=NCCN1)c1ccccc1C2/C=N/NC1=NCCN1 (stereo not drawn)
ILS at 50 mg/kg (Mus musculus [11]): 153%
ILS at 50 mg/kg (Mus musculus [6]): 100%
Cures (Mus musculus [13]): 3
